In ChEMBL document CHEMBL1687739 (Antimicrob Agents Chemother, 2009):
Calls of active or inactive are those of the source. The calls are words filed in the database; no cut-off is given here.

How the values were obtained:
Plasmodium falciparum = test: Antiplasmodial activity against erythrocytic stage of chloroquine - and pyrimethamine-resistant Plasmodium falciparum K1 assessed as [3H]hypoxanthine incorporation after 48 hrs; type: functional, organism-based
Procedure, shortened: (§1)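 K1 erythrocytic stages were cultured in hypoxanthine-free RPMI 1640 with Albumax, A+ RBC at 2.5% hematocrit and 0.3% parasitemia. DMSO stocks were 10 mg/ml; seven twofold dilutions covered 5 to 0.156 μg/ml. Plates were held at 37°C in 4% CO2/3% O2/93% N2 for 48 h, then 0.5 μCi [3H]hypoxanthine was added for 24 h and scintillation counted. IC50 from sigmoidal curves. SI = L-6 CC50/IC50.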

Trypanosoma cruzi = test: Antitrypanosomal activity against Trypanosoma cruzi Tulahuen C2C4 trypomastigote after 48 hrs; type: functional, organism-based; details: Tulahuen C2C4, 48 h
Procedure, shortened: (§2)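 T. cruzi Tulahuen C2C4 (LacZ) trypomastigotes, 5,000/well, were added to rat L-6 myoblasts seeded 24 h earlier in RPMI 1640 with 10% FBS. After 48 h the medium was replaced with seven threefold drug dilutions (90 to 0.123 μg/ml) and incubated 96 h. CPRG-Nonidet was added and read at 540 nm after 2–6 h to give IC50. Duplicates, assay repeated at least once. SI = L-6 CC50/parasite IC50.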

Leishmania donovani = test: Antileishmanial activity against Leishmania donovani MHOM/ET/67/L82 amastigote after 72 hrs; type: functional, organism-based; details: MHOM/ET/67/L82, 72 h
Procedure, shortened: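 Axenic amastigotes were grown at 37°C under 5% CO2 in SM medium, pH 5.4, with 10% heat-inactivated FBS. 10^5 per well were exposed 72 h to serial dilutions (30 to 0.041 μg/ml). Alamar Blue was added for 2 h, then fluorescence read at ex 536/em 588 nm as % of control. IC50 came from sigmoidal curves. Duplicates, repeated at least once.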

[1] = Cytotoxicity against rat L6 cells after 72 hrs by microplate alamar blue assay; type: cell-based
Procedure, shortened: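 Rat skeletal myoblast L-6 cells, 4 × 10^4/well in RPMI 1640 with L-glutamine and 10% FBS, were given seven threefold dilutions (90 to 0.123 μg/ml) for 72 h. Alamar Blue was added for 2 h and fluorescence read at ex 536/em 588 nm. Tested in duplicate, assay repeated at least once.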

[2] = Selectivity index, CC50 for rat L-6 cells to IC50 for erythrocytic stage of chloroquine - and pyrimethamine-resistant Plasmodium falciparum K1; type: functional; procedure, shortened: as §1
[3] = Selectivity index, CC50 for rat L-6 cells to IC50 for Trypanosoma brucei rhodesiense ST1B900 trypomastigote […]; type: functional
Procedure, shortened: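 Bloodstream-form STIB900, 10^4/well in supplemented MEM with 15% heat-inactivated horse serum, were exposed to seven threefold dilutions (90 to 0.123 μg/ml) for 72 h at 37°C, 5% CO2. Alamar Blue was added for 2–4 h, then fluorescence read at ex 536/em 588 nm. SI = L-6 CC50/IC50. Duplicates, repeated at least once.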

[4] = Selectivity index, CC50 for rat L-6 cells to IC50 for Trypanosoma cruzi Tulahuen C2C4 trypomastigote; type: functional; procedure, shortened: as §2
[5] = system: Trypanosoma brucei rhodesiense; test: Antitrypanosomal activity against Trypanosoma brucei rhodesiense ST1B900 trypomastigote infected in NMR1 mouse assessed as survival of mouse at 50 mg/kg, ip administered on day 3 post infection for 4 days; type: functional, organism-based; parameters: dose 50 mg/kg

Structure (SMILES)	IC50 (Plasmodium falciparum)	IC50 (Trypanosoma cruzi)	IC50 (Leishmania donovani)	CC50 at 72 h [1]	Selectivity Index [2]	Selectivity Index [3]	Selectivity Index [4]	Activity [5]
CC(C)(C)OC(=O)NCCCCNC1CCN(CCc2ccccc2)CC1	1.28 µM	56.3 µM	> 80 µM	155 µM	–	–	–	–
N=C(N)NCCCCCCCCNC(=N)N.O=S(=O)(O)O	0.106 µM	–	–	> 276 µM	>2608	–	–	–
O=[N+]([O-])c1cccc(NC2CCN(CCc3ccccc3)CC2)c1	10.6 µM	46.1 µM	23.2 µM	257 µM	–	–	–	–
CCC(=O)N(CCCCCCN/C(=N/C(=O)OC(C)(C)C)NC(=O)OC(C)(C)C)C1CCN(CCc2ccccc2)CC1	0.85 µM	23.2 µM	13.2 µM	24.9 µM	29	–	–	–
CCCCCCCCCCCCCCCCOP(=O)([O-])OCC[N+](C)(C)C [MILTEFOSINE]	–	–	0.205 µM	–	–	–	–	–
CC(C)(C)OC(=O)NCCCCCCNC1CCN(CCc2ccccc2)CC1	0.9 µM	28.6 µM	> 74 µM	39.3 µM	43	36	–	–
CC(C)(C)OC(=O)NCCCNC1CCN(CCc2ccccc2)CC1	2.08 µM	55.4 µM	68.9 µM	129 µM	–	–	–	–
CC(C)(C)OC(=O)NCCCCCCCCCNC1CCN(CCc2ccccc2)CC1	0.36 µM	3.73 µM	> 67 µM	6.05 µM	16	48	<3	–
CCCCCCCCCCCCCNC(=N)N.O=S(=O)(O)O [AMINO(TRIDECYLAMINO)METHANIMINIUM HYDROGENSULFATE]	7.98 µM	–	–	19.6 µM	2.4	–	–	–
CCC(=O)N(CCCCCCCCCCCCN/C(=N/C(=O)OC(C)(C)C)NC(=O)OC(C)(C)C)C1CCN(CCc2ccccc2)CC1	0.41 µM	5.2 µM	5.78 µM	7.54 µM	18	–	<3	–
CC(C)(C)OC(=O)NCCCCCCCNC1CCN(CCc2ccccc2)CC1	0.77 µM	11.9 µM	> 72 µM	32.9 µM	42	41	–	–
CCC(=O)N(CCCCCCCCCCCCNC(=O)OC(C)(C)C)C1CCN(CCc2ccccc2)CC1	1.32 µM	8.07 µM	6.2 µM	13.8 µM	–	–	<3	–
CCC(=O)N(CCCCCCCCN/C(=N/C(=O)OC(C)(C)C)NC(=O)OC(C)(C)C)C1CCN(CCc2ccccc2)CC1	0.6 µM	12.3 µM	14.8 µM	21.5 µM	35	–	–	–
N=C(N)NCCCCCCNC(=N)N.O=S(=O)(O)O	0.445 µM	–	–	> 302 µM	>679	–	–	–
CCC(=O)N(CCCCCCCCCNC(=O)OC(C)(C)C)C1CCN(CCc2ccccc2)CC1	1.43 µM	11.7 µM	34.8 µM	16 µM	–	–	–	–
CC(C)(C)OC(=O)NCc1cccc(CNC2CCN(CCc3ccccc3)CC2)c1	1.66 µM	17.3 µM	78.1 µM	111 µM	–	219	–	–
CCC(=O)N(CCN/C(=N/C(=O)OC(C)(C)C)NC(=O)OC(C)(C)C)C1CCN(CCc2ccccc2)CC1	1.85 µM	36.8 µM	19.1 µM	35.6 µM	–	–	–	–
CC(C)(C)OC(=O)NCCCCCCCCCCCCNC1CCN(CCc2ccccc2)CC1	0.32 µM	3.16 µM	17.8 µM	8.2 µM	25	52	<3	–
CC(C)(C)OC(=O)NCCCCCCCCNC1CCN(CCc2ccccc2)CC1	0.62 µM	5.72 µM	> 69 µM	15.5 µM	25	130	<3	inactive
N=C(N)NCCCCCCCCCNC(=N)N.O=S(=O)(O)O	0.084 µM	–	–	> 265 µM	>3162	–	–	–
CCC(=O)N(CCCN/C(=N/C(=O)OC(C)(C)C)NC(=O)OC(C)(C)C)C1CCN(CCc2ccccc2)CC1	1.35 µM	> 53 µM	31 µM	80.7 µM	–	–	–	–
CC(C)(C)OC(=O)NCCCCCNC1CCN(CCc2ccccc2)CC1	1.53 µM	69 µM	> 77 µM	95.6 µM	–	–	–	–
CC(C)(C)OC(=O)NCCNC1CCN(CCc2ccccc2)CC1	2.06 µM	55.5 µM	81.2 µM	174 µM	–	–	–	–
